Results as given in publication PMC6344890 (Journal of medicinal chemistry, 2018).
Each block holds one compound with its values, some of them ahead of it.

Legend:
PC12 cells [1] = experiment: Oxygen glucose deprivation; type: cell-based; conditions: PC12-OGD primary assay, 1, 10, 25 μM
In short: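 PC12 cells (passage 12–14, undifferentiated) were plated overnight in serum-containing DMEM/F12. They were deprived of glucose and oxygen for 1.5 h (glucose-free HBSS, argon, 37 °C). The medium was then replaced with growth medium containing test compound (1, 10, 25 µM) or DMSO for 24 h. MTT (0.5 mg/mL) was added for 4 h and dissolved in DMSO, with absorbance read at 540 nm. Viability is % change versus vehicle control; mean ± SEM, n = 3, triplicate experiments; ANOVA with Dunnett's test.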

delta opioid receptor = delta opioid receptor (Homo sapiens, UniProt P41143); experiment: Psychoactive Drug Screening Program binding, delta opioid receptor; conditions: PDSP
[2] = system: benzodiazepine (BZP) rat brain site; experiment: Psychoactive Drug Screening Program binding, benzodiazepine; conditions: PDSP
PC12 cells [3] = experiment: LC-MS/MS study of cell permeability; type: in vitro ADME; conditions: 25 μM, 24 h, control and OGD-treated PC12 cells
In short: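 PC12 cells (1×10^6) were given 1.5 h OGD under argon at 37 °C, or kept without OGD on a control plate. They were then exposed to 25 µM test compound or vehicle for 24 h. Medium was collected, and cytosol was taken by lysis in HEPES/NP-40 buffer for 15 min at 0 °C and centrifuged. Samples were diluted in 2% formic acid and spiked with an analogue internal standard. Analysis was positive-ESI UPLC-MS/MS, with MRM peak areas normalised to the internal standard.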

[4] = Reactivity analysis with N-acetyl cysteine, HPLC-PDA; type: physicochemical; conditions: 250 μM compound, N-acetyl cysteine 5 mM, PBS 50 mM pH 7.4, 37 °C, 2 and 12 h
In short: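 Test compound (250 µM) or N-ethylmaleimide (250 µM) was incubated with or without N-acetylcysteine (5 mM) in 50 mM PBS, pH 7.4, at 37 °C. Aliquots were taken at 2 and 12 h and analysed by HPLC-PDA. Peak areas at each analyte's UV λmax gave the relative abundance of remaining starting material.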

male C57BL/6 mice = experiment: Step-through passive avoidance; type: in vivo; conditions: scopolamine 1 mg/kg ip 30 min prior to training alone (negative control); vehicle-treated 270 ± 29 s; mean ± SEM
PC12 cells [5] = experiment: OGD neuroprotection concentration response, PrestoBlue; type: cell-based; conditions: 50 μM, OGD-exposed PC12 cells
In short: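 Undifferentiated PC12 cells (passage 12–14) were plated overnight in DMEM/F12 with 5% FBS and 5% HS. They were given 1.5 h OGD in glucose-free HBSS under argon at 37 °C. Fresh growth medium with test compound (0.1, 1, 5, 10, 25, 50 µM) or DMSO followed, for 24 h at 37 °C. PrestoBlue (10%) was added for 30 min, and fluorescence was read at 560/590 nm. Results are % change versus vehicle control; non-OGD plates were included.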

sGC signaling = experiment: PC12-OGD assay with co-incubation of the sGC inhibitor ODQ, MTT readout; type: cell-based; conditions: ODQ 10 μM
In short: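 This was the PC12 OGD protocol (90 min glucose-free HBSS under argon at 37 °C, then 24 h in growth medium with test compound), with ODQ (10 µM) co-incubated. Viability was read by MTT (0.5 mg/mL, 4 h, DMSO-solubilised, 540 nm) relative to vehicle control. Mean ± SEM, n = 3, duplicate experiments; one-way ANOVA with Dunnett's test.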

[6] = system: GABAA, serotonin receptors, dopamine receptors, and muscarinic and nicotinic acetylcholine receptors; experiment: Psychoactive Drug Screening Program radioligand binding panel; conditions: PDSP, Supplementary Table 2
hERG = hERG (Homo sapiens, UniProt Q12809); experiment: Psychoactive Drug Screening Program hERG binding; conditions: PDSP
PC12 cells [7] = experiment: NO production as NO2− in the primary assay; type: cell-based
[8] = type: in vivo; conditions: 20 mg/kg ip or po, mice
CREB phosphorylation = experiment: pCREB:tCREB ratio in forebrain by ELISA; type: in vivo, mice; conditions: 5a alone 20 mg/kg ip or po, 1, 2 or 12 h

Sequence of hERG (Q12809 whole entry): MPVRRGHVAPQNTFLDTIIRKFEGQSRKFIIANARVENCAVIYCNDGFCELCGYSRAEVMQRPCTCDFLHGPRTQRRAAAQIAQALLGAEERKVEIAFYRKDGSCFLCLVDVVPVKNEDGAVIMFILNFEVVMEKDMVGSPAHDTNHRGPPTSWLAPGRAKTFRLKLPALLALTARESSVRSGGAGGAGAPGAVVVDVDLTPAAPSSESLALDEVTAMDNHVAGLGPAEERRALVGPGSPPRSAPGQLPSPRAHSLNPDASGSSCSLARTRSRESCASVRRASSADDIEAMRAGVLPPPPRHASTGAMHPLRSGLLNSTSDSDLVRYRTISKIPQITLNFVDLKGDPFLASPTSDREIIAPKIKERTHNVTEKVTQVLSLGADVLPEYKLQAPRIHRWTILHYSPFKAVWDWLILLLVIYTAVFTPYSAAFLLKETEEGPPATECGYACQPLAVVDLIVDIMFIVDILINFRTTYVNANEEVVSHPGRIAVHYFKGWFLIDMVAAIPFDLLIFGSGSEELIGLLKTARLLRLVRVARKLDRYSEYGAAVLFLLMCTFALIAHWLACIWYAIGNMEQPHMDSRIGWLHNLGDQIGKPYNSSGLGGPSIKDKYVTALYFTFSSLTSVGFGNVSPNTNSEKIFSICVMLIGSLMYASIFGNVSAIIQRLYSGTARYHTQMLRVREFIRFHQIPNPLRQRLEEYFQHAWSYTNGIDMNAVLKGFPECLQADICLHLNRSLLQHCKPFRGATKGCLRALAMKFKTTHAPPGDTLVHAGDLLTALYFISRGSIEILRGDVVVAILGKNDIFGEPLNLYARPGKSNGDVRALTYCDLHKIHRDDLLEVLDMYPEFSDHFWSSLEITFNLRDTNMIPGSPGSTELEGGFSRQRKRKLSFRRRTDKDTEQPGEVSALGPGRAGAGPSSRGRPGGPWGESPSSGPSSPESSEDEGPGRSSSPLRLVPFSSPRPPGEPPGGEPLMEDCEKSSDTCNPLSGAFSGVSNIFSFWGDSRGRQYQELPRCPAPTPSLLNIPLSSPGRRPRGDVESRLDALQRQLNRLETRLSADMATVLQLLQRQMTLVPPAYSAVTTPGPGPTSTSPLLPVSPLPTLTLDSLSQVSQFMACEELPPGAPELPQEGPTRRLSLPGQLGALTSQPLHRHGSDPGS
Sequence of delta opioid receptor (P41143 whole entry): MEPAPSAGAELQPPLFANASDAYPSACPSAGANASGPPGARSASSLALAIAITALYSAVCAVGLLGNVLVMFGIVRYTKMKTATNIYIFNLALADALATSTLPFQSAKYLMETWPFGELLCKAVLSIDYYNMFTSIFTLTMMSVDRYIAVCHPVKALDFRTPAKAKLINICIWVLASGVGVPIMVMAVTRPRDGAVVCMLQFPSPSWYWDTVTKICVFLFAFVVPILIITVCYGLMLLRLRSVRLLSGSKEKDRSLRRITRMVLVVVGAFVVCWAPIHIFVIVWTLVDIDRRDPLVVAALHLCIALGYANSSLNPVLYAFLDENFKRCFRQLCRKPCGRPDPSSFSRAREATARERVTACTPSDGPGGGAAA

Structure (SMILES): CCN1C(=O)C=CC1=O [NEM, N-ethylmaleimide, reference compound]
reactivity with excess thiol [4]: complete reaction

Structure (SMILES): CN1[C@@H]2C[C@@H](OC(=O)[C@H](CO)c3ccccc3)C[C@H]1[C@@H]1O[C@@H]12 [Scopolamine]
latency to enter the dark compartment 24 h after training (male C57BL/6 mice): 63.5 ± 30 s

Structure (SMILES): CC1CCN(Cc2no[n+]([O-])c2-c2ccc(OC(F)F)cc2)CC1 [Furoxan 5d, 3-(4-(Difluoromethoxy)phenyl)-4-((4-methylpiperidin-1-yl)-methyl)-1,2,5-oxadiazole 2-Oxide]
neuroprotection (in words) (PC12 cells [1]): noticeable neuroprotective activity

Structure (SMILES): CC1CCN(Cc2no[n+]([O-])c2-c2ccc(Br)cc2)CC1 [Furoxan 5c, 3-(4-Bromophenyl)-4-((4-methylpiperdin-1-yl)methyl)-1,2,5-oxadiazole 2-Oxide]
neuroprotection (in words) (PC12 cells [1]): noticeable neuroprotective activity

Further lines, with some results ahead:

inhibition of binding at the delta opioid receptor (delta opioid receptor): significantly inhibited binding | inhibition of binding at the benzodiazepine (BZP) rat brain site [2]: significantly inhibited binding | distribution between media (supernatant) and cytosol (PC12 cells [3]): found in greatest amounts in the cytosol
Structure (SMILES): [2H]C1([2H])CC(C)CC([2H])([2H])N1Cc1no[n+]([O-])c1-c1ccc(F)cc1 [Furoxan 7a, 3-(4-Fluorophenyl)-4-((4-methylpiperidin-1-yl-2,2,6,6-d4)methyl)-1,2,5-oxadiazole 2-Oxide]
neuroprotection (in words) (PC12 cells [1]): no neuroprotective effects

reactivity with excess thiol [4]: negligible reactivity | distribution between media (supernatant) and cytosol (PC12 cells [3]): found in greatest amounts in the cytosol | presence in forebrain and plasma after 12 h [8]: detectable levels after 12 h
Structure (SMILES): CC1CCN(Cc2no[n+]([O-])c2-c2ccc(F)cc2)CC1 [Furoxan 5a, 3-(4-Fluorophenyl)-4-((4-methylpiperidin-1-yl)methyl)-1,2,5-oxadiaozle 2-Oxide]
neuroprotection (in words) (PC12 cells [1]): noticeable neuroprotective activity | toxicity at the highest concentration tested (PC12 cells [5]): no toxicity was observed | neuroprotective effects on co-incubation with ODQ (sGC signaling): completely blocked | interference with radioligand binding, receptor panel [6]: does not interfere with binding of any radioligands for all receptors screened | hERG binding (hERG): No hERG binding was observed | NO production in the form of NO2− (PC12 cells [7]): negligible NO production | effect on pCREB (pCREB:tCREB ratio), forebrain (CREB phosphorylation): no effect on pCREB was observed
